3 compounds from ChEMBL document CHEMBL4251567 (Eur J Med Chem, 2018) can be followed below.

The target in assay [1] is Histone deacetylase 3 (Homo sapiens) (UniProt O15379). The assay is described as follows: Inhibition of HDAC3 in human HeLa-S3 cell lysates assessed as remaining activity at 1.25 uM preincubated for 15 mins followed by HDAC-Glo substrate addition measured after 30 to 40 mins by […] relative to control. The essentials: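 Antibody-capture (ELISA-type) assay: HDAC antibody coated in carbonate/bicarbonate buffer pH 9.4, wells blocked with 5% milk in TBST. HeLa-S3 lysate added at 1 mg/mL for HDAC3, 1 h at 4 °C, then washed. Inhibitor in DMSO preincubated 15 min at RT in HDAC-Glo buffer. HDAC-Glo reagent added, luminescence read after 30-40 min. Concentrations are final. Background = no-antibody well; activity given as % of DMSO control.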
Sequence of Histone deacetylase 3 (Homo sapiens) (O15379 whole entry): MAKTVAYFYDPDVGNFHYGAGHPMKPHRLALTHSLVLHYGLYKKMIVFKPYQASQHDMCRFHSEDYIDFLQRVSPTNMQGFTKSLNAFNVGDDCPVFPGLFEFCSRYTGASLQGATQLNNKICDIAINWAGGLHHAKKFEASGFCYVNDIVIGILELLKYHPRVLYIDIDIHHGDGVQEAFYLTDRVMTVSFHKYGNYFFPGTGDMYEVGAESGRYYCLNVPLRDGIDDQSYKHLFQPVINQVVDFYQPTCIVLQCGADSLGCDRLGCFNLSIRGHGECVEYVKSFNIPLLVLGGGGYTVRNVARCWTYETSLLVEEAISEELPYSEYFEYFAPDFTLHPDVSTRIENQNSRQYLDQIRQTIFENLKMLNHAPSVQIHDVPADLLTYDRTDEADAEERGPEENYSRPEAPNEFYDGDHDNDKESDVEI

Assay [2] addresses T1, Protein deacetylase HDAC6 (Homo sapiens) (UniProt Q9UBN7).
T1 sequence (whole entry): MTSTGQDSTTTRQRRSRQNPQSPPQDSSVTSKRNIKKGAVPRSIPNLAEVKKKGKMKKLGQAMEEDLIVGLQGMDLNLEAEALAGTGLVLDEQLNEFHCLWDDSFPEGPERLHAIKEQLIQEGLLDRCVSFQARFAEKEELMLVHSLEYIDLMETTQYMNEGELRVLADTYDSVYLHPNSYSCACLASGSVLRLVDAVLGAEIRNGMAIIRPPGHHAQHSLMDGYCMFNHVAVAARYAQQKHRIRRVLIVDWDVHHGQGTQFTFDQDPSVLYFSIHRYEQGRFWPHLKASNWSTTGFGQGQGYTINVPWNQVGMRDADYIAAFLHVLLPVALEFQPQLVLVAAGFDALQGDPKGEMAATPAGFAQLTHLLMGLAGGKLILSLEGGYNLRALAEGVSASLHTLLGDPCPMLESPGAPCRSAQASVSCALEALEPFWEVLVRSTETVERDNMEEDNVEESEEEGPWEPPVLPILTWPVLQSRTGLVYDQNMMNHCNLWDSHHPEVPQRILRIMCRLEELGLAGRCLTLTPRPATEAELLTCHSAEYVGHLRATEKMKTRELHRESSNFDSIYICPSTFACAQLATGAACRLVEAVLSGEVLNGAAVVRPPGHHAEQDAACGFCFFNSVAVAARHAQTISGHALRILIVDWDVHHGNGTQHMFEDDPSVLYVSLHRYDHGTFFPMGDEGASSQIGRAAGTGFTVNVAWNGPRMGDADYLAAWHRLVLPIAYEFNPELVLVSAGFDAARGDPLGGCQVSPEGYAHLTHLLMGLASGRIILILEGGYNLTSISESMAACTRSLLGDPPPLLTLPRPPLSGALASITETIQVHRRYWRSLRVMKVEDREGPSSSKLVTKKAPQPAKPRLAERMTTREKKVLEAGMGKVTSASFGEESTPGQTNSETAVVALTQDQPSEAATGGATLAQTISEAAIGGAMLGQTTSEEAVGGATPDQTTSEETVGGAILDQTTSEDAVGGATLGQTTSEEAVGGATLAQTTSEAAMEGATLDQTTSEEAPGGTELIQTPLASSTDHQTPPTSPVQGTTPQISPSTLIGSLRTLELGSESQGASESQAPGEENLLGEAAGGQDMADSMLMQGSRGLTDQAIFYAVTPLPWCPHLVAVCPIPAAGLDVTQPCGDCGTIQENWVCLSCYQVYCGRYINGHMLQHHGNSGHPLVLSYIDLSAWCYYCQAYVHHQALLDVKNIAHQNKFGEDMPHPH
The assay can be described thus: Inhibition of HDAC6 in human HeLa-S3 cell lysates assessed as remaining activity at 8 x 10^-7 M preincubated for 15 mins followed by HDAC-Glo substrate addition measured after 30 to 40 mins by […] relative to control. An outline of the steps: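 HDAC6 captured on an anti-HDAC6 antibody-coated plate (2 μg/mL, pH 9.4 carbonate buffer, milk-blocked). HeLa-S3 lysate loaded at 1 mg/mL, 1 h at 4 °C, then washed. 15 min RT preincubation with inhibitor in DMSO; HDAC-Glo reagent added, luminescence read at 30-40 min. Concentrations are final. Background = no-antibody well; values are % activity versus DMSO control.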

In assay [3] the target is Histone deacetylase 2 (Homo sapiens) (UniProt Q92769). The assay is described as follows: Inhibition of HDAC2 in human HeLa-S3 cell lysates assessed as remaining activity at 1.6 x 10^-5 M preincubated for 15 mins followed by HDAC-Glo substrate addition measured after 30 to 40 mins by […] relative to control. An outline of the steps:
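Same antibody-capture format as the other class I isoforms. HeLa-S3 lysate added at 100 μg/mL for HDAC1 and HDAC2, 1 h at 4 °C, then washed. Inhibitor in DMSO preincubated 15 min at RT; HDAC-Glo reagent added and luminescence read after 30-40 min. Concentrations are final. Signal corrected against a well without antibody; activity expressed as % of DMSO control.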

Sequence of Histone deacetylase 2 (Homo sapiens) (Q92769 whole entry, canonical isoform): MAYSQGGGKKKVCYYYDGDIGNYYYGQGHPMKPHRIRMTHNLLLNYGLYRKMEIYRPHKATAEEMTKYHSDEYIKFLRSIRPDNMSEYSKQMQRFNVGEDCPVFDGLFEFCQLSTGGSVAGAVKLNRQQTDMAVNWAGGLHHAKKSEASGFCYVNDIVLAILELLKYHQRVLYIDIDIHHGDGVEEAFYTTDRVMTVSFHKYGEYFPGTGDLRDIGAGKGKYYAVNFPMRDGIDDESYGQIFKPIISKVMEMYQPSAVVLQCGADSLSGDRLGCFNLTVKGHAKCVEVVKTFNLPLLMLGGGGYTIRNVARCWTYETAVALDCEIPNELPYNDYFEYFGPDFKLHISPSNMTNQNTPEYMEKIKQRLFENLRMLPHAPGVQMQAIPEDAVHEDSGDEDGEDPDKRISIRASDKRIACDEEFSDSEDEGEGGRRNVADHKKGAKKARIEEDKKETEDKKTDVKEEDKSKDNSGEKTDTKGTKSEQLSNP

For the compound `CCCCCCC(CCCC(=O)Nc1ccccc1)CCC(=O)NO` (stereo not drawn), in assay [1], the Activity was 100%.

As for `O=C(CC[C@H](CCCC(=O)Nc1ccccc1)Cc1ccccc1)NO`, the Activity in assay [2] was found to be 16%.

For the compound `CCC(CCCC(=O)Nc1ccccc1)CCC(=O)NO` (stereo not drawn), the Activity in assay [3] amounted to 23%.
